Measured values from different studies.
Each line is one published result; the experiments were not run side by side.
Target: Phosphorylase b kinase gamma catalytic chain, skeletal muscle/heart isoform (PHKG1, Homo sapiens, UniProt Q16816)

| Structure (SMILES) | read-out | technique | tested at | remaining binding [%] |
| --- | --- | --- | --- | --- |
| CN(c1nccc(-c2cnn3ncccc23)n1)C1CC1 | binding |  | 1 µM | 100 |
| O=C(c1ccc(Nc2ncc(Cl)c(-c3cc4ccccc4s3)n2)cc1)N1CCC(N2CCCC2)CC1 | binding | competition with immobilised ligand | 1 µM | 54 |
| Cc1c(NC(=O)c2cc(C(N)=O)nc3cc(F)ccc23)c(C(F)(F)F)nn1Cc1ccc(C(C)(C)C)cc1 | cell-free assay | competition with immobilised ligand | 1 µM | 100 |
| CN(C)c1ncc(F)c(-c2cnn3ncccc23)n1 | binding |  | 1 µM | 100 |
| C[C@@H](c1ccc(-n2cnc3c(N)ncnc32)cc1)N1CCc2nn(C)c(Cc3ccccc3)c2C1=O | binding | competition with immobilised ligand | 0.1 µM | 90 |
| CN(C)c1nccc(-c2cnn3ncccc23)n1 | binding |  | 1 µM | 100 |
| O=C(Nc1c[nH]nc1C(=O)NC1CCNCC1)c1cc(F)cc(F)c1 | binding | competition with immobilised ligand | 1 µM | 93 |
| O=C(NCCCN1CCOCC1)c1ccc(Nc2ncc(Cl)c(-c3ccc(Cl)s3)n2)cc1 | binding | competition with immobilised ligand | 1 µM | 56 |
| CC(=O)c1c(NS(C)(=O)=O)c2cc(-c3ccc(Cl)cc3)c(-c3ccc(Cl)cc3Cl)nc2n(C)c1=O | cell-free assay | competition with immobilised ligand | 1 µM | 94 |
| C=CC(=O)N1CCC(C(=O)NCC(=O)N2CCN(c3nc(-c4cnc(N)nc4C(F)F)nc(N4CCOCC4)n3)CC2)CC1 | binding | competition with immobilised ligand | 1 µM | 100 |
| N#CC1(c2ccccn2)CCN(Cc2cc(C(=O)N3CCCC3)c(=O)n3ccccc23)CC1 | cell-free assay | competition with immobilised ligand | 1 µM | 100 |
| CN(CCCC(F)(F)F)c1nccc(-c2cnn3ncccc23)n1 | binding |  | 1 µM | 100 |
| CNC(=O)[C@@H]1CC[C@@H](n2c(-c3ccc4cnccc4c3)nc3ccc(C(=O)NCc4cccc(C(N)=O)c4)cc32)C1 | binding | competition with immobilised ligand | 1 µM | 100 |
| COc1ccc2cc(OCC3(C(=O)O)CN(C(=O)c4ccc(F)cc4)C3)ccc2c1 | cell-free assay | competition with immobilised ligand | 1 µM | 100 |
| O=C(c1ccc(Nc2nccc(-c3cc4ccccc4s3)n2)cc1)N1CCC(N2CCCC2)CC1 | binding | competition with immobilised ligand | 1 µM | 96 |
| Cc1nc(N2CC[C@@H](O)C2)ncc1-c1cc(C(F)(F)F)cc2[nH]ncc12 | cell-free assay | competition with immobilised ligand | 1 µM | 81 |
| CN(C)c1nccc(-c2cnc3ncccn23)n1 | binding |  | 1 µM | 100 |
| O=C(O)[C@H]1[C@H](Cn2nnc3ccccc3c2=O)CC[C@@H]1C(=O)c1ccc(OCCC2CCOCC2)cc1 | cell-free assay | competition with immobilised ligand | 1 µM | 74 |
| F[C@@H]1CCN(c2nccc(-c3cnn4ncccc34)n2)C1 | binding |  | 1 µM | 100 |
| O=C(N[C@H]1CCCCC/C=C\C2C[C@@]2(C(=O)O)NC(=O)[C@@H]2C[C@@H](Oc3ccncc3)CN2C1=O)OC1CCCC1 (stereo partly shown) | binding | competition with immobilised ligand | 1 µM | 88 |
| C[C@@H]1CCN(c2nccc(-c3cnn4ncccc34)n2)C1 | binding |  | 1 µM | 100 |
| c1cncc(-c2cccc(Nc3nccc(NC4CCCCC4)n3)c2)c1 | binding | competition with immobilised ligand | 10 µM | 75 |
